Data reported in paper PMC3858399 (Journal of medicinal chemistry, 2013).
Entries after “also recorded” stand apart in the source; their conditions may differ. Where two headings read alike, the source gives them in different places.

Experiments:
[1] = system: mice with chronic constriction injury (CCI) of the sciatic nerve; conditions: cited from earlier work; for Reversal of neuropathic pain following CCI in mice: via an A3AR-mediated mechanism
[2] = system: mice with chronic constriction injury (CCI) of the sciatic nerve; experiment: CCI model of neuropathic pain; type: in vivo, mouse; conditions: for Effect on Paw Withdrawal Thresholds (PWT) in contralateral paws: data not shown; for Time of maximal effect on mechano-allodynia: i.p. 3 µmol/kg on D7 after CCI; for Reversal of mechano-allodynia after CCI: i.p. 3 µmol/kg on day 7 (D7) after CCI, mouse
Outline: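 Male CD-1 mice (25–30 g), housed 4–5 per cage with a 12 h light/dark cycle. CCI of the left sciatic nerve (Bennett model) under isoflurane (3% induction, 2% maintenance in 100% O2); wound closed with a muscle suture and skin clip. Test compound or vehicle (5% DMSO in saline) given i.p. at 3 µmol/kg on D7, at peak mechano-allodynia. Experimenters blinded; mean ± SEM.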

[3] = system: A3AR−/− mice with CCI of the sciatic nerve; experiment: CCI model of neuropathic pain in A3AR knockout mice; type: in vivo, mouse; conditions: i.p. 3 µmol/kg, male A3AR knock-out mice
hA3AR = molecular target: T1, hA3AR (Homo sapiens, UniProt P0DMS8); experiment: Radioligand binding at hA3AR
T1 sequence (P0DMS8 1-318): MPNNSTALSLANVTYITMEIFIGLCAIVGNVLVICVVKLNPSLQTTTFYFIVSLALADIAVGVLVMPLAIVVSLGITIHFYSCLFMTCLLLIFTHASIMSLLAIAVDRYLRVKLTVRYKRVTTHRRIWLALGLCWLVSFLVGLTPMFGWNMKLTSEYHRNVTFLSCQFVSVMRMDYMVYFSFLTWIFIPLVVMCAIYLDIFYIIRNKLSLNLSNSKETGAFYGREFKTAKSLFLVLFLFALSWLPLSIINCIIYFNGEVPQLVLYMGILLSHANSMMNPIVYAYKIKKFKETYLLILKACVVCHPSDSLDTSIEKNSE

mA1AR = molecular target: T2, mA1AR (Mus musculus, UniProt Q60612); type: cell-based; conditions: tested up to 10 µM
T2 sequence (Q60612 1-326): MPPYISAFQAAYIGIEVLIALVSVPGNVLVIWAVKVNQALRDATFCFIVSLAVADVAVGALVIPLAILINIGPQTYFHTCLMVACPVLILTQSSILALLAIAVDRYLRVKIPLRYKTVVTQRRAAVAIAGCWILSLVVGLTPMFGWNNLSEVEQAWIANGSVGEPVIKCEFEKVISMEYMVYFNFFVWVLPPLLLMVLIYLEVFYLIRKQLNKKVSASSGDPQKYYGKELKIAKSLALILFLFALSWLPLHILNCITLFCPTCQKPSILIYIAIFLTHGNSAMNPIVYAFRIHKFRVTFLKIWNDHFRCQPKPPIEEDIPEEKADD

mA3AR = molecular target: T3, mA3AR (Mus musculus, UniProt Q61618); experiment: Radioligand binding at mA3AR
T3 sequence (Q61618 1-319): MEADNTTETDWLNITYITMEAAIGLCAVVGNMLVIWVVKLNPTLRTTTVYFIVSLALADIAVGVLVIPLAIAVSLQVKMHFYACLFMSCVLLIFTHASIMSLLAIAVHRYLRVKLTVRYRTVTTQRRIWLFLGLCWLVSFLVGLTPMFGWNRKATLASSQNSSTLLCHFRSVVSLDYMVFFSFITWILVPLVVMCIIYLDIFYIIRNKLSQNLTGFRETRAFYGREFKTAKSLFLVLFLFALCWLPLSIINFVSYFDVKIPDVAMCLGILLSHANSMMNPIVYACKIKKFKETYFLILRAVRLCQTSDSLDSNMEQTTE

## CNC(=O)[C@H]1O[C@@H](n2cnc3c(NCc4cccc(I)c4)ncnc32)[C@H](O)[C@@H]1O [1a, N^6-(3-iodobenzyl)adenosine-5'-N-methyluronamide]
[1]
  Effect on Paw Withdrawal Thresholds (PWT) in contralateral paws: lacked effect
  Reversal of neuropathic pain following CCI in mice: reverse the development of neuropathic pain

## CNC(=O)[C@H]1O[C@@H](n2cnc3c(NCc4cccc(I)c4)nc(Cl)nc32)[C@H](O)[C@@H]1O [1b, 2-Chloro-N^6-(3-iodobenzyl)adenosine-5'-N-methyluronamide]
[1]
  Effect on Paw Withdrawal Thresholds (PWT) in contralateral paws: lacked effect
  Reversal of neuropathic pain following CCI in mice: reverse the development of neuropathic pain

## CNC(=O)[C@@]12C[C@@H]1[C@@H](n1cnc3c(NCc4cccc(Cl)c4)nc(C#Cc4ccc(S(=O)(=O)O)cc4)nc31)[C@H](O)[C@@H]2O [Compound 6, 4-((6-(3-Chlorobenzylamino)-9-((1S,2R,3S,4R,5S)-3,4-dihydroxy-5-(methylcarbamoyl)bicyclo[3.1.0]hexan-2-yl)-9H-purin-2-yl)ethynyl)benzenesulfonic acid]
[2]
  Effect on Paw Withdrawal Thresholds (PWT) in contralateral paws: lacked effect
  Time of maximal effect on mechano-allodynia: ≤ 1 h
  Reversal of mechano-allodynia after CCI: reversed mechano-allodynia
[3]
  Anti-allodynic effect in A3AR−/− mice: significantly but not completely abrogated; also recorded: retained the ability to produce a small protective effect

## CNC(=O)[C@@]12C[C@@H]1[C@@H](n1cnc3c(NCc4cccc(Cl)c4)nc(C#Cc4cccc(S(=O)(=O)O)c4)nc31)[C@H](O)[C@@H]2O [Compound 7, 3-((6-(3-Chlorobenzylamino)-9-((1S,2R,3S,4R,5S)-3,4-dihydroxy-5-(methylcarbamoyl)bicyclo[3.1.0]hexan-2-yl)-9H-purin-2-yl)ethynyl)benzenesulfonic acid]
hA3AR
  A3AR selectivity in comparison to the A1AR and A2AAR: > 10,000 fold
[2]
  Effect on Paw Withdrawal Thresholds (PWT) in contralateral paws: lacked effect
  Time of maximal effect on mechano-allodynia: ≤ 1 h
  Reversal of mechano-allodynia after CCI: reversed mechano-allodynia
mA1AR
  Functional activity at the mA1AR: completely inactive up to 10 µM
[3]
  Anti-allodynic effect in A3AR−/− mice: completely lost; also recorded: completely eliminated
mA3AR
  A3AR selectivity in comparison to the A1AR and A2AAR: > 1000 fold

## CCCOC(=O)c1c(-c2ccccc2)nc(CC)c(C(=O)SCC)c1CCC [compound 45, 5-propyl-2-ethyl-4-propyl-3-(ethylsulfanylcarbonyl)-6-phenylpyridine-5-carboxylate, reference compound]
[2]; 45 intrathecal 3 nmol, 7 at 3 µmol/kg
  Effect of antagonist on the anti-allodynic actions of systemic agonist 7: had no effect; also recorded: did not block the effects of systemic 7
[1]; antagonist administered systemically, identical CCI model
  Blocking of the anti-allodynic effects of A3AR agonist 1a: completely effective
